Reference: ChEMBL document CHEMBL1156101, “Discovery and optimization of potent and selective triazolopyridazine series of c-Met inhibitors” (Bioorg Med Chem Lett, 2009)

Tests used:
[1] = target: T1, Cytochrome P450 3A4 (Homo sapiens, UniProt P08684); test: Inhibition of human CYP3A4; format: ADME
[2] = target: T1, Cytochrome P450 3A4; test: Inhibition of human CYP3A4 in human liver microsomes preincubated with NADPH; format: ADME, Microsome
[3] = AUC (0 to 24 hrs) in mouse at ED50, po; format: ADME, organism-based; parameters: time < 24 hr, route oral; conditions: plasma
How it was run: (§1)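 NIH3T3 cells transfected with human TPR-Met, implanted as xenograft in mice. Dosing by oral gavage once daily at 3, 10, 30 and 100 mg/kg for 22 days, starting 24 h after tumor cell implantation. Vehicle: 2% HMPC, 1% Tween in water pH 2.2 w/MSA. Tumor growth and body weight followed; n = 12 per group, mean ± standard error. AUC(0-24) taken at ED50 and ED90.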

[4] = AUC (0 to 24 hrs) in mouse at ED90, po; format: ADME, organism-based; parameters: time < 24 hr, route oral; conditions: plasma; how it was run: as §1
[5] = Intrinsic clearance in rat liver microsomes; format: ADME, Microsome
How it was run: (§2)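 Intrinsic clearance was measured in vitro in rat, mouse and human liver microsomes.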

[6] = Intrinsic clearance in mouse liver microsomes; format: ADME, Microsome; how it was run: as §2
[7] = Intrinsic clearance in human liver microsomes; format: ADME, Microsome; how it was run: as §2
[8] = Plasma protein binding in rat at 5 ug/ml; format: ADME, cell-free; conditions: read-out: PPB (converted)
How it was run: (§3)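 Plasma protein binding was measured by equilibrium dialysis at 5 µg/mL.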

[9] = Clearance in Sprague-Dawley rat at 0.25 mg/kg, iv in 20% hydroxypropyl beta-cyclodextrin in water pH 3.5 w/MSA vehicle; format: ADME, organism-based; parameters: dose 0.25 mg/kg, route intravenous; conditions: in vivo
How it was run: (§4)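 Male Sprague-Dawley rats, n=3, dosed intravenously at 0.25 mg/kg in 20% hydroxypropyl beta-cyclodextrin in water (pH 3.5, adjusted with MSA). In the same study, a separate oral arm used 2 mg/kg in 2% HMPC/1% Tween in water (pH 2.2, HCl) to derive bioavailability.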

[10] = Volume of distribution at steady state in Sprague-Dawley rat at 0.25 mg/kg, iv in 20% hydroxypropyl beta-cyclodextrin in water pH 3.5 w/MSA vehicle; format: ADME, organism-based; parameters: dose 0.25 mg/kg, route intravenous; conditions: in vivo, read-out: Vdss
How it was run: (§5)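 Male Sprague-Dawley rats, n=3. Intravenous dosing at 0.25 mg/kg in DMSO or in 20% hydroxypropyl beta-cyclodextrin in water pH 3.5 w/MSA. Oral dosing at 2 mg/kg in 2% HMPC, 1% Tween in water pH 2.2 w/HCl.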

[11] = Half life in Sprague-Dawley rat at 0.25 mg/kg, iv in 20% hydroxypropyl beta-cyclodextrin in water pH 3.5 w/MSA vehicle; format: ADME, organism-based; parameters: dose 0.25 mg/kg, route intravenous; conditions: in vivo; how it was run: as §4
[12] = AUC (0 to infinity) in Sprague-Dawley rat at 2 mg/kg, po; format: ADME, organism-based; parameters: time infinity, dose 2 mg/kg, route oral; conditions: plasma; how it was run: as §5
[13] = Oral bioavailability in Sprague-Dawley rat at 2 mg/kg; format: ADME, organism-based; conditions: in vivo; how it was run: as §5
[14] = target: Voltage-gated inwardly rectifying potassium channel KCNH2 (Homo sapiens, UniProt Q12809); test: Inhibition of human ERG
[15] = tested on: Heart; test: Cardiotoxicity in rabbit heart assessed as electrocardiographic parameters up to 3 uM; format: toxicity, tissue-based, Oryctolagus cuniculus
[16] = species on record: Mus musculus; test: Inhibition of HGF-induced c-Met phosphorylation in BALB/c mouse liver after 6 hrs by electrochemiluminescent assay; format: functional
How it was run: (§6)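 Mice were given 30 mg/kg by oral gavage in 2% HMPC, 1% Tween in water pH 2.2 w/MSA, then challenged with HGF. HGF-induced c-Met phosphorylation in liver was quantified at several time points. Plasma and liver drug levels were measured alongside. n = 3, mean ± standard deviation.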

[17] = species on record: Mus musculus; test: Inhibition of HGF-induced c-Met phosphorylation in BALB/c mouse plasma after 6 hrs by electrochemiluminescent assay; format: functional; how it was run: as §6
[18] = tested on: Mus musculus; test: Inhibition of HGF-induced c-Met phosphorylation in BALB/c mouse liver at 30 mg/kg, po after 12 hrs by electrochemiluminescent assay; format: functional; how it was run: as §6
[19] = tested on: NIH3T3; test: Antitumor activity against TPR-Met expressing NIH/3T3 xenografted in mouse dosed po over 22 days q.d; format: functional; conditions: 528 h; how it was run: as §1
[20] = tested on: Mus musculus; test: Toxicity in mouse xenografted with TPR-Met expressing NIH/3T3 up to 100 mg/kg, po over 22 days q.d; format: organism-based, NIH3T3; parameters: dose 100 mg/kg, route oral; conditions: in vivo, 528 h; how it was run: as §1
[21] = species on record: Homo sapiens; test: Plasma protein binding in human at 5 ug/ml; conditions: read-out: PPB (converted)
[22] = target: Hepatocyte growth factor receptor (Homo sapiens, UniProt P08581); test: Inhibition of c-Met by HTRF assay
[23] = target: CYP3A4 (Homo sapiens, UniProt P08684); test: Selective ratio of human CYP3A4 IC50 to human CYP3A4 IC50 with pre-incubation; format: ADME; conditions: read-out: Ratio IC50
[24] = Plasma protein binding in mouse at 5 ug/ml; format: ADME, cell-free; conditions: read-out: PPB (converted); how it was run: as §3
[25] = Clearance in Sprague-Dawley rat at 0.25 mg/kg, iv in DMSO vehicle; format: ADME, organism-based; parameters: dose 0.25 mg/kg, route intravenous; conditions: in vivo; how it was run: as §5
[26] = Volume of distribution at steady state in Sprague-Dawley rat at 0.25 mg/kg, iv in DMSO vehicle; format: ADME, organism-based; parameters: dose 0.25 mg/kg, route intravenous; conditions: in vivo, read-out: Vdss; how it was run: as §5
[27] = Half life in Sprague-Dawley rat at 0.25 mg/kg, iv in DMSO vehicle; format: ADME, organism-based; parameters: dose 0.25 mg/kg, route intravenous; conditions: in vivo; how it was run: as §5

COc1ccc2c(OCc3nnc4ccc(-c5ccc(F)c(F)c5)nn34)ccnc2c1
IC50 [1]: > 50 µM
IC50 [2]: 6.4 µM

COc1cnc2c(NCc3nnc4ccc(-c5cc(C)ns5)nn34)ccnc2c1
AUC(0-t) at 24 h [3]: 0.43 µM·h
AUC(0-t) at 24 h [4]: 4.7 µM·h
IC50 [1]: > 50 µM
IC50 [2]: 26 µM
microsomal CLint [5]: 59 µL/min/mg
microsomal CLint [6]: 60 µL/min/mg
microsomal CLint [7]: 24 µL/min/mg
fraction unbound at 5 ug/ml [8]: 0.007
clearance [9]: 3.08 mL/min/kg
Vd [10]: 0.303 L/kg
half-life [11]: 1.76 h
AUC(0-inf) [12]: 3500 ng·h/mL
bioavailability [13]: 30.5%
Ki [14]: 1.6 µM
Activity [15]: Non-toxic
EC90 [16]: 1.8 µM
EC90 [17]: 0.136 µM
inhibition in vivo at 30 mg/kg [18]: > 50%
ED50 [19]: 3.3 mg/kg
ED90 [19]: 22 mg/kg
Activity [20]: Non-toxic
fraction unbound at 5 ug/ml [21]: 0.025

COc1ccc2c(O[C@@H](C)c3nnc4ccc(-c5ccccc5)nn34)ccnc2c1
IC50 [1]: 14 µM
IC50 [2]: 3.9 µM

COc1cnc2c(NCc3nnc4ccc(-c5ccc(F)c(F)c5)nn34)ccnc2c1
IC50 [1]: > 50 µM
IC50 [2]: 9.1 µM

COc1ccc2c(OCc3nnc4ccc(-c5cc(F)cc(F)c5)nn34)ccnc2c1
IC50 [1]: > 50 µM
IC50 [2]: 8.3 µM

COc1ccc2c(SCc3nnc4ccc(-c5ccccc5)nn34)ccnc2c1
IC50 [22]: > 6.67 µM
IC50 [1]: 4.5 µM
IC50 [2]: 7 µM
IC50 shift [23]: 0.64

COc1ccc2c(O[C@H](C)c3nnc4ccc(-c5ccccc5)nn34)ccnc2c1
IC50 [1]: 18 µM
IC50 [2]: 8.9 µM

COc1ccc2c(OCc3nnc4ccc(-c5cc(F)c(F)c(F)c5)nn34)ccnc2c1
IC50 [22]: 0.005 µM
IC50 [1]: 29 µM
IC50 [2]: 2 µM
IC50 shift [23]: 14

COc1cnc2c(NCc3nnc4ccc(-c5cc(F)c(F)c(F)c5)nn34)ccnc2c1
IC50 [1]: > 50 µM
IC50 [2]: 16 µM

COc1ccc2c(OCc3nnc4ccc(-c5cc(C)ns5)nn34)ccnc2c1
IC50 [1]: 17 µM
IC50 [2]: 4.8 µM

COc1ccc2c(NCc3nnc4ccc(-c5ccccc5)nn34)ccnc2c1
IC50 [22]: 1.37 µM
IC50 [1]: > 50 µM
IC50 [2]: 50 µM
IC50 shift [23]: > 1

COc1cnc2c(NCc3nnc4ccc(-c5cc(F)cc(F)c5)nn34)ccnc2c1
IC50 [1]: > 50 µM
IC50 [2]: 29 µM
microsomal CLint [5]: 53 µL/min/mg
microsomal CLint [6]: 49 µL/min/mg
microsomal CLint [7]: 47 µL/min/mg
fraction unbound at 5 ug/ml [8]: 0.002
fraction unbound at 5 ug/ml [24]: 0.023
clearance [25]: 0.717 mL/min/kg
Vd [26]: 0.201 L/kg
half-life [27]: 3.84 h
AUC(0-inf) [12]: 31100 ng·h/mL
bioavailability [13]: 62%
Ki [14]: 0.2 µM
fraction unbound at 5 ug/ml [21]: 0.008
